From ChEMBL document CHEMBL1139103, “Identification of novel glycine sulfonamide antagonists for the EP1 receptor” (Bioorg Med Chem Lett, 2007) come the findings set out here.

Structures are written as SMILES. Bounds are passed on as bounds.

Assay [1] has as its target T1, Prostaglandin E2 receptor EP1 subtype (Homo sapiens, UniProt P34995).
T1 sequence (P34995 whole entry): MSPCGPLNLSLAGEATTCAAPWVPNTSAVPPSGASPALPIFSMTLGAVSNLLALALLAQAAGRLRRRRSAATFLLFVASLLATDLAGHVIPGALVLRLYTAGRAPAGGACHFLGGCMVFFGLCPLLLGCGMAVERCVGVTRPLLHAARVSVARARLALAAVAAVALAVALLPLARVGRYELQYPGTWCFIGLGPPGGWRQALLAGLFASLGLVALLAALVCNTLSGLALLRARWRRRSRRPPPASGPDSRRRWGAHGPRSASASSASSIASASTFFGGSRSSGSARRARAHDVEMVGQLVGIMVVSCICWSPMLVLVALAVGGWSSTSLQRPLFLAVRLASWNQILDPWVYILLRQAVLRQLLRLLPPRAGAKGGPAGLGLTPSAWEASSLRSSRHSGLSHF
The experiment in a line: Antagonist activity at human EP1 expressed in CHOK1 cells receptor assessed as inhibition of intracellular calcium mobilization by FLIPR assay. The class given is functional, cell-based, CHO-K1. The procedure, abridged: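 Stable EP1- or EP3-transfected CHO-K1 whole cells loaded with calcium-sensitive dye Fluo-3; inhibition of PGE2-evoked intracellular Ca2+ mobilisation read on a fluorimetric imaging plate reader (FLIPR). IC50s converted to pKi. Means of at least two experiments unless specified.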

The target of assay [2] is T1, Prostaglandin E2 receptor EP1 subtype. The experiment in a line: Displacement of [3H]PGE2 from EP1 expressed in CHO cells. It is filed as cell-based. The procedure, abridged: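 Membranes from stable EP1-transfected CHO-K1 cells incubated with compound and [3H]-PGE2 (3 nM final) for 30 min at 30 °C. Bound radioactivity counted by liquid scintillation. Means of at least four experiments.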
For orientation: Loss of bound radioactivity is the signal in a displacement assay; it reports binding, not function.

In the case of `COc1ccc(CCNC(=O)CN(c2cccc(Cl)c2)S(=O)(=O)c2ccc(C)cc2)cc1OC`, the Ki in assay [1] is 61.7 nM.

As to `Cc1ccc(S(=O)(=O)N(CC(=O)NCc2ccc(Cl)cc2)c2cccc(C)n2)cc1`, the Ki was > 1000 nM in assay [2] and > 1450 nM in assay [1].

For the compound `Cc1ccc(S(=O)(=O)N(CC(=O)NCCc2ccccc2)c2ccccc2C)cc1`, the inhibition constant Ki in assay [1] is 1350 nM.

`Cc1ccc(S(=O)(=O)N(CC(=O)NCc2ccc(Cl)cc2)c2cccnc2C)cc1`: the Ki in assay [2] is 200 nM; in assay [1] it was 676 nM.

Take `COc1ccc(CCNC(=O)CN(c2cccc(C)c2C)S(=O)(=O)c2ccc(C)cc2)cc1OC`: in assay [1], the Ki is 12.9 nM.

As to `COc1ccc(CCNC(=O)CN(c2ccccc2C)S(=O)(=O)c2ccc(C)cc2)c(F)c1OC`, the Ki in assay [1] is 66.1 nM.

As for `CCc1ccccc1N(CC(=O)NCc1ccccc1)S(=O)(=O)c1ccc(C)cc1`, the Ki in assay [2] was 63.1 nM; in assay [1], 224 nM.

In the case of `COc1ccc(CCNC(=O)CN(c2ccccc2)S(=O)(=O)c2ccc(C)cc2)cc1OC`, the Ki in assay [1] is 589 nM.

Take `CCc1ccccc1N(CC(=O)NCc1cccc(OC)c1)S(=O)(=O)c1ccc(C)cc1`: the Ki in assay [2] is 79.4 nM; in assay [1] it was 138 nM.

For `CCc1ccccc1N(CC(=O)NCc1ccccc1OC)S(=O)(=O)c1ccc(C)cc1`, the Ki in assay [1] was 1070 nM.

Regarding `COc1ccc(CCNC(=O)CN(c2ccccc2C)S(=O)(=O)c2ccc(C)cc2)cc1OC`, in assay [1], the Ki was 38.9 nM.

As for `CCc1ccccc1N(CC(=O)NCc1ccc(C(F)(F)F)cc1)S(=O)(=O)c1ccc(C)cc1`, in assay [1], the Ki is 209 nM.

On to `CCc1ccccc1N(CC(=O)NCCc1ccc(OC)c(OC)c1)S(=O)(=O)c1ccccc1C#N`, for which the Ki in assay [1] was > 3160 nM.

In the case of `COc1ccc(CCNC(=O)CN(c2ccc(Br)cc2)S(=O)(=O)c2ccc(C)cc2)cc1OC`, the Ki in assay [1] is > 3800 nM.

For the compound `CCc1ccccc1N(CC(=O)NCCc1ccc(OC)c(OC)c1)S(=O)(=O)c1ccccc1Cl`, in assay [1], the Ki is 2000 nM.

For `CCc1ccccc1N(CC(=O)NCCc1ccc(OC)c(OC)c1)S(=O)(=O)c1cccc(C#N)c1`, in assay [1], the Ki was 240 nM.

Take `CCc1ccccc1N(CC(=O)NCc1ccc(OC)c(OC)c1)S(=O)(=O)c1ccc(C)cc1`: the Ki in assay [2] was 25.1 nM; in assay [1] it was 282 nM.

As for `CCc1ccccc1N(CC(=O)NCCc1ccc(OC)c(OC)c1)S(=O)(=O)c1ccc(C#N)cc1`, the Ki in assay [1] was 31.6 nM.

With `CCc1ccccc1N(CC(=O)NCc1cccc(Cl)c1)S(=O)(=O)c1ccc(C)cc1`, the Ki in assay [2] is 251 nM; in assay [1] it was 1410 nM.

In the case of `CCc1ccccc1N(CC(=O)NCc1ccc(OC)cc1)S(=O)(=O)c1ccc(C)cc1`, the Ki was 25.1 nM in assay [2] and 35.5 nM in assay [1].

As for `COc1ccc(CCNC(=O)CN(c2cccc(Br)c2)S(=O)(=O)c2ccc(C)cc2)cc1OC`, the Ki in assay [1] is 34.7 nM.

On to `CCc1ccccc1N(CC(=O)NCCc1ccc(OC)c(OC)c1)S(=O)(=O)c1cccc(C)c1`, for which the Ki in assay [1] was 1660 nM.

On to `COc1ccc(CCNC(=O)CN(c2ccc(C)cc2)S(=O)(=O)c2ccc(C)cc2)cc1OC`, for which, in assay [1], the Ki is > 1120 nM.

In the case of `COc1ccc(N(CC(=O)NCCc2ccc(OC)c(OC)c2)S(=O)(=O)c2ccc(C)cc2)cc1`, in assay [1], the inhibition constant (Ki) was > 1580 nM.

On to `CCc1ccccc1N(CC(=O)NCCc1ccc(OC)c(OC)c1)S(=O)(=O)c1ccccc1C`, for which the Ki in assay [1] was 166 nM.

In the case of `COc1ccc(CCNC(=O)CN(c2ccccc2C)S(=O)(=O)c2ccccc2)cc1OC`, the Ki in assay [1] is 741 nM.

Consider `Cc1ccc(S(=O)(=O)N(CC(=O)NCc2ccc(Cl)cc2)c2ccc(C)cn2)cc1`, for which the results for the Ki in assay [2] and in assay [1] were > 1000 nM and > 1450 nM, respectively.

Turning to `Cc1ccc(S(=O)(=O)N(CC(=O)NCc2ccc(Cl)cc2)c2cccnc2)cc1`, the Ki is > 1000 nM in assay [2] and > 1450 nM in assay [1].

Regarding `COc1ccc(CCNC(=O)CN(c2cccc(C(F)(F)F)c2)S(=O)(=O)c2ccc(C)cc2)cc1OC`, the Ki in assay [1] is 30.9 nM.

For `COc1ccc(CCNC(=O)CN(c2ccc(F)cc2)S(=O)(=O)c2ccc(C)cc2)cc1OC`, the Ki in assay [1] is > 1580 nM.

As to `CCc1ccccc1N(CC(=O)NCc1ccccc1F)S(=O)(=O)c1ccc(C)cc1`, in assay [1], the Ki was 135 nM.

With `CCc1ccccc1N(CC(=O)NCCc1ccc(OC)c(OC)c1)S(=O)(=O)c1ccc(OC(F)(F)F)cc1`, in assay [1], the Ki is 69.2 nM.

As to `Cc1ccc(S(=O)(=O)N(CC(=O)NCc2ccc(Cl)cc2)c2ccccn2)cc1`, the Ki was > 1000 nM in assay [2] and > 1450 nM in assay [1].

`COc1ccc(CCNC(=O)CN(c2ccc(Cl)cc2)S(=O)(=O)c2ccc(C)cc2)cc1OC`: the Ki in assay [1] was 1290 nM.

For `CCc1ccccc1N(CC(=O)NCc1ccc(Br)cc1)S(=O)(=O)c1ccc(C)cc1`, the Ki in assay [1] is 22.9 nM.

For `COc1ccc(CCNC(=O)CN(c2ccccc2C)S(=O)(=O)c2ccc(C)cc2)cc1`, in assay [1], the Ki is 170 nM.

For the compound `CCc1ccccc1N(CC(=O)NCc1cccc(OC(F)(F)F)c1)S(=O)(=O)c1ccc(C)cc1`, the Ki in assay [1] is 427 nM.

Regarding `Cc1ccc(S(=O)(=O)N(CC(=O)NCCc2ccc(Cl)cc2)c2ccccc2C)cc1`, in assay [1], the Ki is 661 nM.

With `Cc1ccc(S(=O)(=O)N(CC(=O)NCc2ccc(Cl)cc2)c2ccc(C)nc2)cc1`, the Ki is > 1000 nM in assay [2] and > 1450 nM in assay [1].

With `CCc1ccccc1N(CC(=O)NCCc1ccc(OC)c(OC)c1)S(=O)(=O)c1cccc(OC(F)(F)F)c1`, the Ki in assay [1] is 708 nM.

Take `Cc1ccc(S(=O)(=O)N(CC(=O)NCc2ccc(Cl)cc2)c2ccnn2C)cc1`: the Ki was 398 nM in assay [2] and 589 nM in assay [1].

As to `CCc1ccccc1N(CC(=O)NCCc1ccc(OC)c(OC)c1)S(=O)(=O)c1ccc(C(F)(F)F)cc1`, in assay [1], the Ki was 19.1 nM.

With `CCc1ccccc1N(CC(=O)NCCc1ccc(OC)c(OC)c1)S(=O)(=O)c1ccc(Br)cc1`, the Ki in assay [1] is 28.8 nM.

Consider `CCc1ccccc1N(CC(=O)NCCc1ccc(OC)c(OC)c1)S(=O)(=O)c1ccc(OC)cc1`, for which the Ki in assay [1] is 170 nM.

Turning to `COc1ccc(CCNC(=O)CN(c2cccc(C)c2)S(=O)(=O)c2ccc(C)cc2)cc1OC`, the Ki in assay [1] was 61.7 nM.

In the case of `CNS(=O)(=O)c1cc(CCNC(=O)CN(c2ccccc2C)S(=O)(=O)c2ccc(C)cc2)ccc1O`, in assay [1], the Ki is 3.72 nM.

`CCn1nccc1N(CC(=O)NCc1ccc(Cl)cc1)S(=O)(=O)c1ccc(C)cc1`: the Ki in assay [2] is 158 nM; in assay [1], 72.4 nM.

As to `Cc1ccc(S(=O)(=O)N(CC(=O)NCCc2cccc(O)c2)c2ccccc2C)cc1`, the Ki in assay [1] is 204 nM.

In the case of `Cc1ccc(S(=O)(=O)N(CC(=O)NCCc2ccc(NS(C)(=O)=O)cc2)c2ccccc2C)cc1`, the Ki in assay [1] was 89.1 nM.

In the case of `Cc1ccc(S(=O)(=O)N(CC(=O)NCc2ccc(Cl)cc2)c2ncccc2C)cc1`, the results for the Ki in assay [2] and in assay [1] were 794 nM and > 1450 nM, respectively.

One may read the Ki as a dissociation constant, usually derived from enzyme kinetics or from competition with a known ligand.
